The source of these data is ChEMBL document CHEMBL5335834, “Development and In Vivo Evaluation of Small-Molecule Ligands for Positron Emission Tomography of Immune Checkpoint Modulation Targeting Programmed Cell Death 1 Ligand 1” (J Med Chem, 2024).

For data set [1], the target named is T1, Programmed cell death protein 1/Programmed cell death 1 ligand 1 (Homo sapiens, UniProt Q9NZQ7). The experiment in a line: Inhibition of His-tagged PD-1 (unknown origin)/hFc-tagged PD-L1 (unknown origin) protein-protein interaction incubated for 15 mins by HTRF assay. Format: protein-complex assay. The essentials:
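Small molecules were tested as 10-fold dilution series at a constant final 0.2% DMSO. IC50 came from a four-parameter variable-slope fit of normalized data, with three independent repeats.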

Data set [2] addresses T1, Programmed cell death protein 1/Programmed cell death 1 ligand 1. The experiment in a line: Inhibition of Ig-tagged PD-1 (unknown origin)/His-tagged PD-L1 (unknown origin) protein-protein interaction preincubated with PD-L1 for 15 mins followed by PD-1 addition measured after 15 mins by HTRF assay. Format: protein-complex assay. In general terms: In TR-FRET formats the signal depends on donor and acceptor labels being close together.

Data set [3] has as its target Programmed cell death 1 ligand 1 (Homo sapiens) (UniProt Q9NZQ7). Put plainly: Inhibition of [89Zr]Zr-atezolizumab binding from human PD-L1 transfected in CHO cells assessed as radioligand activity at 5000 nM preincubated for 30 mins followed by [89Zr]Zr-atezolizumab addition measured after 60 mins by Wizard2 gamma counter analysis (reference value: 8.4 %). Format: cell-based. As to conditions: time 90.0 min; call rule not given here. Also on record: scale not given: the % may be the effect or the level left.

The nature of data set [4]: Biodistribution in intestine of NSG mouse xenografted with CHO-K1 cells/CHO cells expressing hPD-L1 at 31.91 +/- 3.05 MBq measured for 60 mins by micro-PET analysis. Format: ADME, organism-based. Conditions: in vivo, 1 h. The essentials: (§1)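 Dynamic whole-body μPET/CT ran up to 60 min and was reconstructed by OSEM3D/MAP. Volumes of interest came from fused PET/CT, with uptake normalized to injected dose and volume as %ID/cc.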

Data set [5] is described as follows: Biodistribution in brain of NSG mouse xenografted with CHO-K1 cells/CHO cells expressing hPD-L1 at 31.91 +/- 3.05 MBq measured for 60 mins by micro-PET analysis. Conditions: in vivo, 1 h. Format: ADME, organism-based. The method, boiled down:
as §1

The test system of data set [6] is CHO. The experiment in a line: Biodistribution in CHO cells expressing hPD-L1 xenografted in NSG mouse co-xenografted with CHO-K1 cells at 31.91 +/- 3.05 MBq measured for 30 to 70 mins by Wizard2 gamma counter analysis. Conditions: chinese hamster, in vivo, time 30-70 min. Format: ADME, organism-based, Cricetulus griseus. The method, boiled down: (§2)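 Male NSG mice, 8–10 weeks old, carried subcutaneous CHO-K1 and CHO-hPD-L1 xenografts on opposite flanks (1.5 × 10^6 cells each in PBS/matrigel 1:1). Eleven days after inoculation, radiotracer was injected into the lateral tail vein under isoflurane. Organs were collected at 30, 40 and 70 min, wet-weighed and gamma-counted for 30 s. Counts were background- and decay-corrected to injection, expressed as %ID/g.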

A short description of data set [7]: Biodistribution in white adipose tissue of NSG mouse xenografted with CHO-K1 cells/CHO cells expressing hPD-L1 at 31.91 +/- 3.05 MBq measured for 60 mins by micro-PET analysis. Format: ADME, organism-based. Conditions: in vivo, 1 h. The essentials: as §1
Data set [8] in a line: Stability in human plasma assessed as compound remaining measured for 60 mins by HPLC analysis. Format: ADME, cell-free. Conditions: read-out: Stability. The essentials: (§3)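 Formulated radiotracer (25 μL) was incubated in 1250 μL pooled mouse or human plasma at 37 °C. At 0, 15, 30 and 60 min, aliquots were quenched with equal-volume MeCN and centrifuged (4 min, 4 °C, 21,380g). Intact tracer (%) was measured by reversed-phase radio-HPLC.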

Data set [9] is described as follows: Drug metabolism in brain of NSG mouse xenografted with CHO-K1 cells/CHO cells expressing hPD-L1 assessed as accumulation of radiometabolite formation at 31.91 +/- 3.05 MBq measured for 60 mins by micro-PET analysis. Format: ADME, tissue-based. Conditions: in vivo, 1 h.
A short description of data set [10]: Drug metabolism in white adipose tissue of NSG mouse xenografted with CHO-K1 cells/CHO cells expressing hPD-L1 assessed as accumulation of radiometabolite formation at 31.91 +/- 3.05 MBq measured for 60 mins by micro-PET analysis. Format: ADME, tissue-based. As to conditions: in vivo, 1 h.
Data set [11] in a line: Biodistribution in lung of NSG mouse xenografted with CHO-K1 cells/CHO cells expressing hPD-L1 at 31.91 +/- 3.05 MBq measured for 30 to 70 mins by Wizard2 gamma counter analysis. Format: ADME, organism-based. Conditions: in vivo, time 30-70 min. The essentials:
as §2

A short description of data set [12]: Biodistribution in gall bladder of NSG mouse xenografted with CHO-K1 cells/CHO cells expressing hPD-L1 at 31.91 +/- 3.05 MBq measured for 60 mins by micro-PET analysis. Format: ADME, organism-based. As to conditions: in vivo, 1 h. The essentials: as §1
Data set [13] can be described thus: Stability in mouse plasma assessed as compound remaining measured for 60 mins by HPLC analysis. Conditions: read-out: Stability. Format: ADME, cell-free. The essentials:
as §3

Data set [14] has as its system CHO-K1. Put plainly: Biodistribution in CHO-K1 cells xenografted in NSG mouse co-xenografted with CHO cells expressing hPD-L1 at 31.91 +/- 3.05 MBq measured for 60 mins by micro-PET analysis. As to conditions: chinese hamster, in vivo, 1 h. Format: ADME, organism-based, Cricetulus griseus. The essentials:
as §1

Data set [15] is described as follows: Biodistribution in kidney of NSG mouse xenografted with CHO-K1 cells/CHO cells expressing hPD-L1 at 31.91 +/- 3.05 MBq measured for 60 mins by micro-PET analysis. Conditions: in vivo, 1 h. Format: ADME, organism-based. The essentials:
as §1

Data set [16] relates to CHO. Put plainly: Biodistribution in CHO cells expressing hPD-L1 xenografted in NSG mouse co-xenografted with CHO-K1 cells at 31.91 +/- 3.05 MBq measured for 60 mins by micro-PET analysis. Format: ADME, organism-based, Cricetulus griseus. Conditions: chinese hamster, in vivo, 1 h. The method, boiled down:
as §1

Data set [17] can be described thus: Biodistribution in kidney of NSG mouse xenografted with CHO-K1 cells/CHO cells expressing hPD-L1 at 31.91 +/- 3.05 MBq measured for 30 to 70 mins by Wizard2 gamma counter analysis. Format: ADME, organism-based. As to conditions: in vivo, time 30-70 min. The essentials: as §2
The nature of data set [18]: Biodistribution in liver of NSG mouse xenografted with CHO-K1 cells/CHO cells expressing hPD-L1 at 31.91 +/- 3.05 MBq measured for 30 to 70 mins by Wizard2 gamma counter analysis. Format: ADME, organism-based. As to conditions: in vivo, time 30-70 min. The essentials:
as §2

Data set [19] relates to CHO-K1. Put plainly: Biodistribution in CHO-K1 cells xenografted in NSG mouse co-xenografted with CHO cells expressing hPD-L1 at 31.91 +/- 3.05 MBq measured for 30 to 70 mins by Wizard2 gamma counter analysis. As to conditions: chinese hamster, in vivo, time 30-70 min. Format: ADME, organism-based, Cricetulus griseus. The essentials:
as §2

The nature of data set [20]: Biodistribution in liver of NSG mouse xenografted with CHO-K1 cells/CHO cells expressing hPD-L1 at 31.91 +/- 3.05 MBq measured for 60 mins by micro-PET analysis. Format: ADME, organism-based. Conditions: in vivo, 1 h. The essentials: as §1
The nature of data set [21]: Drug uptake in human A-375 cells expressing PD-L1 xenografted in bilateral tumors bearing BALB/c mouse model at ~2.5 MBq measured for 120 mins by autoradiography. Format: ADME, cell-based. Conditions: in vivo, 2 h.
Data set [22] is described as follows: Biodistribution in bilateral tumors bearing BALB/c mouse model assessed as ratio of drug uptake in human A-375 cells expressing PD-L1 to drug uptake in human A-375 cells at ~2.5 MBq measured for 120 mins by autoradiography. As to conditions: a-375, 2 h. Format: ADME, organism-based, Neoplasm.
The nature of data set [23]: Drug uptake in human A-375 cells xenografted in bilateral tumors bearing BALB/c mouse model at ~2.5 MBq measured for 120 mins by autoradiography. As to conditions: in vivo, 2 h. Format: ADME, cell-based.
Data set [24] has as its target Programmed cell death 1 ligand 1 (Homo sapiens) (UniProt Q9NZQ7). The experiment in a line: Inhibition of [89Zr]Zr-atezolizumab binding from human PD-L1 transfected in CHO cells assessed as radioligand activity at 200 nM preincubated for 30 mins followed by [89Zr]Zr-atezolizumab addition measured after 60 mins by Wizard2 gamma counter analysis (reference value: 8.4 %). Format: cell-based. Also on record: scale not given: the % may be the effect or the level left. Conditions: time 90.0 min.

A short description of data set [25]: Drug uptake in mouse B16-F10 cells expressing PD-L1 in xenograft model. Format: ADME, cell-based. Conditions: in vivo.
The nature of data set [26]: Drug uptake in human A-375 cells xenografted in bilateral tumors bearing BALB/c mouse model at ~7.4 MBq measured for 50 mins by micro-PET imaging analysis. Format: ADME, cell-based. As to conditions: in vivo. On the technique in general: Xenograft models place foreign cells or tissue in a host animal.
Data set [27] in a line: Biodistribution in bilateral tumors bearing BALB/c mouse model assessed as ratio of drug uptake in human A-375 cells expressing PD-L1 to drug uptake in human A-375 cells at ~7.4 MBq measured for 50 mins by micro-PET imaging analysis. Format: ADME, organism-based, Neoplasm. Conditions: a-375, 50 min.
The nature of data set [28]: Drug uptake in human A-375 cells expressing PD-L1 xenografted in bilateral tumors bearing BALB/c mouse model at ~7.4 MBq measured for 50 mins by micro-PET imaging analysis. Format: ADME, cell-based. Conditions: in vivo.

pIC50: −log10 of the molar value.

T1 sequence (Q15116 whole entry): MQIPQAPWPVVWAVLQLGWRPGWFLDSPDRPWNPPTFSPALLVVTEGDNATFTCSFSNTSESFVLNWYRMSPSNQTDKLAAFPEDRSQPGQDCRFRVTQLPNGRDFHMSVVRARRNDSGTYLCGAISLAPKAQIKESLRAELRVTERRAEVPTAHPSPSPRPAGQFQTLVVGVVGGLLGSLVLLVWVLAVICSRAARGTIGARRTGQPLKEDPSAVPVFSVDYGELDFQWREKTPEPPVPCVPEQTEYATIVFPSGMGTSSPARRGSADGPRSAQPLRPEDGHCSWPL
T1 sequence (Q9NZQ7 whole entry): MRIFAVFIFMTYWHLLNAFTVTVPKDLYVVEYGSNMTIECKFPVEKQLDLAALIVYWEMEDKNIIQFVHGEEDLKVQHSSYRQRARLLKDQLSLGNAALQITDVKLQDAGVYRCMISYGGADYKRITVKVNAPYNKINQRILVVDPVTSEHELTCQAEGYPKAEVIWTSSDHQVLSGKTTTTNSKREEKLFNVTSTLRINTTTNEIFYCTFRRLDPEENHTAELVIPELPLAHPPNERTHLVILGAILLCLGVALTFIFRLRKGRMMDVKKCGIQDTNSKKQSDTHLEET
Sequence of Programmed cell death 1 ligand 1 (Homo sapiens) (Q9NZQ7 whole entry): as above

As for `N#Cc1cc(COc2cc(OCc3cccc(-c4ccc5c(c4)OCCO5)c3Br)c(Cl)cc2CN2CCCC[C@H]2C(=O)O)ccn1`, the pIC50 (usually the negative decadic logarithm of the IC50, by convention in mol/L) in [1] is 12.00.
Regarding `CCOc1cccc(-c2cccc(COc3cc(OC)c(CNCCNC(C)=O)c(OC)c3)c2C)c1`, the pIC50 in [2] was 6.96.
In data set [2], `Cc1cc(CN2CCCCC2C(=O)O)ccc1OCc1cccc(-c2ccccc2)c1C` (configuration not stated) had a pIC50 of 8.22.
Take `Cc1c(COc2cc(OCc3ccnc(C#N)c3)c(CN(C)CCO)cc2Cl)cccc1-c1ccc2c(c1)OCCO2`: the Activity in [3] was found to be 4.7%.
Turning to `Cc1c(COc2cc(OCc3ccnc(C#N)c3)c(CN(C)[C@H](CO)C(=O)O)cc2Cl)cccc1-c1ccc2c(c1)OCCO2`, in [3], the Activity turned out to be 4.2%.
On to `COc1cc(OCc2cccc(-c3ccc4c(c3)OCCO4)c2C)cc(OC)c1CNCCNC(C)=O`, for which the pIC50 in [2] is 8.22.
`Cc1c(COc2cc(OCc3ccnc(C#N)c3)c(CN([11CH3])CCO)cc2Cl)cccc1-c1ccc2c(c1)OCCO2`: the Drug uptake result is listed as “Active” in [4]; under 1.2 %ID/cc in data set [5]; under 1.5 % ID/g in [6]; under 1.2 %ID/cc in data set [7]; “Active” in data set [11]; “Active” in data set [12]. Moreover, the Drug uptake was under 1.2 %ID/cc in data set [14]; “Active” in data set [15]; under 1.2 %ID/cc in data set [16]; “Active” in [17]; “Active” in data set [18]; under 1.5 % ID/g in [19]. In addition, in data set [20], the Drug uptake entry is reported as “Active”. Besides, the remaining at 1 h in data set [8] and in data set [13] was over 99% throughout. For the same compound, the Drug metabolism entry in data set [9] and in data set [10] was “Metabolite_Notdetected” in each case.
As for `Cc1c(COc2cc(OCc3cccc(C#N)c3)c(CNCCNC(=O)CO/N=C/[C@H]([18F])[C@@H](O)[C@H](O)[C@H](O)CO)cc2Cl)cccc1-c1ccc2c(c1)OCCO2`, the Drug uptake in data set [21] is 3.98 % ID/g; in [23] it was 1.38 % ID/g. Moreover, the Ratio in data set [22] is reported as 2.9.
As for `CCOC(=O)/C(C#N)=C/c1cccc(C#N)c1`, the Activity in [24] turned out to be 0%.
In data set [1], `N#Cc1cncc(COc2cc(OCc3cccc(-c4ccccc4)c3Br)c(Cl)cc2CN2CCCC[C@H]2C(=O)O)c1` had a pIC50 of 11.00.
Turning to `Cc1c(COc2cc(OCc3cccc(OS(=O)(=O)[18F])c3)c(CNC(CO)(CO)CO)cc2Cl)cccc1-c1ccc2c(c1)OCCO2`, the Drug uptake in data set [25] is given as 3.33 %ID/ml.
As for `Cc1c(COc2cc(OCc3cccc(C#N)c3)c(CN3CCN(CCOCCOCCOCC[18F])CC3)cc2Cl)cccc1-c1ccc2c(c1)OCCO2`, the Drug uptake in data set [26] is on record as 1.19 %ID/ml; in [28], 3.53 %ID/ml. In addition, the Ratio in data set [27] was found to be 3.
